# Results from different studies.
# Target: Calcium/calmodulin-dependent protein kinase type II subunit alpha (CAMK2A, Homo sapiens, UniProt Q9UQM7)
SMILES,observed,action,technique,concentration,endpoint,result
N#CC1(c2ccccn2)CCN(Cc2cc(C(=O)O)c(=O)n3ccccc23)CC1,cell-free assay,,competition with immobilised ligand,1 µM,remaining binding,83%
O=c1[nH]c2ccccc2n1C1CCN(Cc2ccc(-c3[nH]c4cc5ncnc5cc4nc3-c3ccccc3)cc2)CC1,cell-free assay,,,0.5 µM,remaining signal,109%
Cc1nn(C)cc1-c1nc2c(N3CCN(Cc4ccc(Cl)cc4)CC3)c(Cl)cnc2[nH]1,binding,,competition with immobilised ligand,1 µM,remaining binding,95%
Cc1ncc(C)n2nc(/C=C/c3nc(N4CCCC4)cc(N4CCOCC4)n3)nc12,enzyme activity,inhibitor,,10 µM,inhibition,6%
Cn1cc(-c2cc(F)cc(N3CCn4c(cc5c4CCCC5)C3=O)c2CO)cc(Nc2ccc(N3CCN(C4COC4)CC3)cn2)c1=O,enzyme activity,inhibitor,,0.1 µM,inhibition,12%
Nc1ncc(-c2nc(N3CCOCC3)nc(N3CCOCC3)n2)c(C(F)F)n1,binding,,competition with immobilised ligand,10 µM,remaining binding,64%
O=C(Nc1cccnn1)N1CCN([C@@H]2CCOc3cc(C(F)(F)F)ccc32)CC1,cell-free assay,,,20 µM,inhibition,3%
COc1ncccc1-c1cnn2ccc(N3CCN(C(=O)OC(C)C)CC3)nc12,binding,,competition with immobilised ligand,1 µM,remaining binding,70%
Cn1cncc1[C@](O)(COc1ccc(C#N)cc1-c1ccc(OC(F)(F)F)cc1)c1ccc(C#N)cc1,cell-free assay,,competition with immobilised ligand,1 µM,remaining binding,95%
Cn1cc(-c2cccc(N3CCc4c(sc5c4CC(C)(C)C5)C3=O)c2CO)cc(Nc2ccncn2)c1=O,enzyme activity,inhibitor,,1 µM,inhibition,-7%
